In publication PMC5148661 (ACS infectious diseases, 2016):

Legend:
Caco-2 cell monolayers = assay: Caco-2 cell permeability; type: in vitro ADME; settings: both directions
Minipig DHODH = Minipig DHODH (Sus scrofa, UniProt F1S3B0); assay: DHODH inhibition, DCIP-based assay; type: biochemical
[1] = system: P. falciparum field isolates; assay: ex vivo 48 h schizont maturation assay; type: cell-based; settings: Plasmodium falciparum, read-out: unbound EC50
Procedure, shortened: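 Field isolates came from patients at malaria clinics in Timika, Papua, Indonesia, and were tested in a 48 h schizont maturation assay adapted from the WHO microtest at 2% hematocrit. P. falciparum was run in RPMI 1640 with 10% AB+ human serum. P. vivax was run in McCoy's 5A with 20% AB+ human serum.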

[2] = system: P. falciparum field isolates; assay: P. falciparum clinical isolates; type: cell-based; settings: Plasmodium falciparum, 72 h, read-out: unbound EC50
[3] = P. falciparum SCID mouse efficacy model; type: in vivo; settings: NOD-scid IL-2Rγnull (NSG), mouse, blood, oral
[4] = system: P. falciparum Pf3D7^0087/N9; assay: P. falciparum SCID mouse efficacy model; type: in vivo
[5] = metabolic stability in liver microsomes; type: in vitro ADME; settings: human
physchem = type: physicochemical
P. vivax DHODH = P. vivax DHODH (Plasmodium vivax, UniProt A5K1N1); assay: DHODH inhibition, DCIP-based assay; type: biochemical
Chain of P. vivax DHODH (A5K1N1 160-572): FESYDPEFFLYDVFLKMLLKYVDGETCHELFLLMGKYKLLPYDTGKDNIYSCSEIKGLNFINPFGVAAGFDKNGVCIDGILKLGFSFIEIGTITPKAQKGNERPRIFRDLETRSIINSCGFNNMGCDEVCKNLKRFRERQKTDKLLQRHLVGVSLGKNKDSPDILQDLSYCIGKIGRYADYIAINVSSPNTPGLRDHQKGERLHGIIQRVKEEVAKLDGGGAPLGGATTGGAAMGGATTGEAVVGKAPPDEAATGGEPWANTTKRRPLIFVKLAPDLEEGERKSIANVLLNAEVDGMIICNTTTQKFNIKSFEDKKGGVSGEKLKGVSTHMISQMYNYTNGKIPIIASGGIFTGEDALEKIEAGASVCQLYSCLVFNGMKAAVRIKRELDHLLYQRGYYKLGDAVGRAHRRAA

[6] = cytotoxicity against a human cell line; type: cell-based; settings: human, HepG2 cells
Human HepG2 cells = assay: cytotoxicity against a human cell line; type: cell-based
CYP2C9 = CYP2C9 (Homo sapiens, UniProt P11712); assay: reversible cytochrome P450 inhibition; type: in vitro ADME
Chain of CYP2C9 (P11712 whole entry, canonical isoform): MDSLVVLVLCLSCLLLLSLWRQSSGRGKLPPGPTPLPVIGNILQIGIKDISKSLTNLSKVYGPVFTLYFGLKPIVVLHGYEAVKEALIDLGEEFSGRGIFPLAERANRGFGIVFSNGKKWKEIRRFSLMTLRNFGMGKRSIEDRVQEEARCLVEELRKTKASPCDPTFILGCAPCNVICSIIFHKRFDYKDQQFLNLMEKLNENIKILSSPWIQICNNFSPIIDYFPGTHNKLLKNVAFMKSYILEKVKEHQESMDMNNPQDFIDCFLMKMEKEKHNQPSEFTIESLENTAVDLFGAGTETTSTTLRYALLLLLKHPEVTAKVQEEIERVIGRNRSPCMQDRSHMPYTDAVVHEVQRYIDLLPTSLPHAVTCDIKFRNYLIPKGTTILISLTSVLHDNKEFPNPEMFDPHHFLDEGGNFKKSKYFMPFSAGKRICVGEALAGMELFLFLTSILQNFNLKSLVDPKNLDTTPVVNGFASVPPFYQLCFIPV
Procedure, shortened: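 Reversible inhibition of human CYP isoforms tested with isoform-specific probe substrates. Time-dependent (mechanism-based) inhibition was also assessed.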

[7] = system: D10w/yDHODH P. falciparum cell line; assay: growth inhibition of transgenic P. falciparum expressing yeast DHODH; type: cell-based
Procedure, shortened: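 D10 parasites transfected with yeast DHODH were grown in human erythrocytes in RPMI 1640 with 0.5% Albumax II. EC50 came from a 72 h dose–response growth assay read by SYBR Green DNA fluorescence.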

[8] = molecular target: P. berghei DHODH (PbDHODH) (Plasmodium berghei, UniProt A0A509AEH5); assay: DHODH inhibition, DCIP-based assay; type: biochemical
Chain of P. berghei DHODH (PbDHODH) (A0A509AEH5 132-517): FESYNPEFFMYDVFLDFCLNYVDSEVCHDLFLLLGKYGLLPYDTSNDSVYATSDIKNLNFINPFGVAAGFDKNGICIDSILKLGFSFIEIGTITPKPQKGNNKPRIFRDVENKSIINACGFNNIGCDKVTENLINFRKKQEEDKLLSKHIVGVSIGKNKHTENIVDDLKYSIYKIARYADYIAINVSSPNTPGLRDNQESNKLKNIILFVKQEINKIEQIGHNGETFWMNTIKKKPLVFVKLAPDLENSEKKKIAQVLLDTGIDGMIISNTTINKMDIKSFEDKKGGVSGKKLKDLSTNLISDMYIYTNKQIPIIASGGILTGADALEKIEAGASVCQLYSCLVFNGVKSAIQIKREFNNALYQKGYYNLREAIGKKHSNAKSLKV

[9] = incubation in cryopreserved hepatocytes; type: in vitro ADME, human; settings: 10 μM over 120 minutes
Procedure, shortened: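 Human cryopreserved hepatocytes at 1 × 10^6 cells/mL were incubated with test compound at 10 μM. Metabolites were assigned by accurate mass measurement.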

Chain of Minipig DHODH (F1S3B0 1-395): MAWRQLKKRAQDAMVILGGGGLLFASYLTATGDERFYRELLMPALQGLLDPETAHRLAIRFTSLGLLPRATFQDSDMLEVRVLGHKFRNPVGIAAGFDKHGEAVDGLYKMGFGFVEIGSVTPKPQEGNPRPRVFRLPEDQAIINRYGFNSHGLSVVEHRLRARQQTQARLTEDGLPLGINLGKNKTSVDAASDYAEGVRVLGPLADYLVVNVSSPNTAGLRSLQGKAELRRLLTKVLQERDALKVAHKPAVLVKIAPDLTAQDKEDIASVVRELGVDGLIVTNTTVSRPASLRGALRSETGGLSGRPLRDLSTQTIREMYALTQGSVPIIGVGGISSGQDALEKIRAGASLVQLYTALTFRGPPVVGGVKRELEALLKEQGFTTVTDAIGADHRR

Cc1cc(Nc2ccc(C(F)(F)F)nc2)n2nc(C(C)(F)F)nc2n1 [DSM421, 2-(1,1-Difluoroethyl)-5-methyl-N-(6-(trifluoromethyl)pyridin-3-yl)-[1,2,4]triazolo[1,5-a]pyrimidin-7-amine]
permeability across Caco-2 cell monolayers (Caco-2 cell monolayers): high in both directions with no evidence for significant efflux
IC50 (Minipig DHODH): > 100 µM
EC50 [1]: 23 nM
EC50 [2]: 12 nM
AUC(0-t) ([3]; 2.6 mg/kg/day): 12900 ng·h/mL
AUC(0-t) ([3]; 5 mg/kg/day): 30800 ng·h/mL
tolerability ([4]; SCID mice, oral QD 4 days): well tolerated and no adverse reactions were noted
Cav at ED90 ([4]; blood): 0.53 µg/mL
Cmin at 5 mg/kg/day ([4]; blood): 0.33 µg/mL
Cmin at ED90 ([4]; blood): 0.1 µg/mL
ED90 24 h after the last dose ([4]; oral QD for 4 days): 2.6 mg/kg/day
dose giving maximum parasite killing ([4]; oral QD for 4 days): ≥ 5 mg/kg/day
microsomal CLint at 1 μM [5]: < 7 µL/min/mg
logD (physchem; pH 7.4, measured Log D7.4, text (Table S6)): 2.36
measured Log D7.4 (physchem; text (Table S6)): 2.4
IC50 (P. vivax DHODH): 94 nM
fold lower activity (higher IC50) on P. vivax DHODH than PfDHODH (P. vivax DHODH): 2 fold
EC50 [6]: > 50 µM
selectivity window HepG2 over activity against P. falciparum (Human HepG2 cells): 600-5000 fold
inhibition at 20 µM (CYP2C9): 22%
inhibition of D10w/yDHODH line [7]: did not inhibit this line
EC50 ([7]; read-out: EC50 on D10 cells transfected with yeast DHODH): > 10 µM
IC50 [8]: 5 µM
fold less active against PbDHODH than PfDHODH [8]: 100 fold
degradation in human hepatocyte incubations [9]: minimal degradation
